The target of data set [1] is T1, Metabotropic glutamate receptor 5 (Rattus norvegicus, UniProt P31424). Kind of data set: Displacement of [3H]methoxy-PEPY from rat mGluR5 expressed in human HEK-293 cells by liquid scintillation counting. In kind it is cell-based, HEK293. In outline: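 Membranes from stable rat mGluR5-HEK293A cells (10 µg/well) incubated with 2 nM [3H]methoxy-PEPY in 50 mM Tris/0.9% NaCl, pH 7.4, with or without compound, 1 h at room temperature with shaking. Filtered on GF/B, washed three times, counted by liquid scintillation. Ki derived from fitted IC50; three experiments in duplicate.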
(Loss of bound radioactivity is the signal in a displacement assay; it reports binding, not function.)

The target in data set [2] is T1, Metabotropic glutamate receptor 5. Kind of data set: Antagonist activity at rat mGluR5 expressed in human HEK-293 cells assessed as inhibition of glutamate-induced intracellular calcium mobilization. In kind it is functional, cell-based, HEK293.
The nature of data set [3]: Octanol-phosphate buffer partition coefficient, log D of the compound at pH 7.4. The data set is classed as physicochemical. The procedure, abridged: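 Log D measured as partition of the [123I]-labelled compound between octanol and phosphate buffer pH 7.4.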
A further data set has as its system Rattus norvegicus. Kind of data set: Analgesic activity in ip dosed rat post-operative pain model. The data set is classed as functional.

T1 sequence (P31424 whole entry): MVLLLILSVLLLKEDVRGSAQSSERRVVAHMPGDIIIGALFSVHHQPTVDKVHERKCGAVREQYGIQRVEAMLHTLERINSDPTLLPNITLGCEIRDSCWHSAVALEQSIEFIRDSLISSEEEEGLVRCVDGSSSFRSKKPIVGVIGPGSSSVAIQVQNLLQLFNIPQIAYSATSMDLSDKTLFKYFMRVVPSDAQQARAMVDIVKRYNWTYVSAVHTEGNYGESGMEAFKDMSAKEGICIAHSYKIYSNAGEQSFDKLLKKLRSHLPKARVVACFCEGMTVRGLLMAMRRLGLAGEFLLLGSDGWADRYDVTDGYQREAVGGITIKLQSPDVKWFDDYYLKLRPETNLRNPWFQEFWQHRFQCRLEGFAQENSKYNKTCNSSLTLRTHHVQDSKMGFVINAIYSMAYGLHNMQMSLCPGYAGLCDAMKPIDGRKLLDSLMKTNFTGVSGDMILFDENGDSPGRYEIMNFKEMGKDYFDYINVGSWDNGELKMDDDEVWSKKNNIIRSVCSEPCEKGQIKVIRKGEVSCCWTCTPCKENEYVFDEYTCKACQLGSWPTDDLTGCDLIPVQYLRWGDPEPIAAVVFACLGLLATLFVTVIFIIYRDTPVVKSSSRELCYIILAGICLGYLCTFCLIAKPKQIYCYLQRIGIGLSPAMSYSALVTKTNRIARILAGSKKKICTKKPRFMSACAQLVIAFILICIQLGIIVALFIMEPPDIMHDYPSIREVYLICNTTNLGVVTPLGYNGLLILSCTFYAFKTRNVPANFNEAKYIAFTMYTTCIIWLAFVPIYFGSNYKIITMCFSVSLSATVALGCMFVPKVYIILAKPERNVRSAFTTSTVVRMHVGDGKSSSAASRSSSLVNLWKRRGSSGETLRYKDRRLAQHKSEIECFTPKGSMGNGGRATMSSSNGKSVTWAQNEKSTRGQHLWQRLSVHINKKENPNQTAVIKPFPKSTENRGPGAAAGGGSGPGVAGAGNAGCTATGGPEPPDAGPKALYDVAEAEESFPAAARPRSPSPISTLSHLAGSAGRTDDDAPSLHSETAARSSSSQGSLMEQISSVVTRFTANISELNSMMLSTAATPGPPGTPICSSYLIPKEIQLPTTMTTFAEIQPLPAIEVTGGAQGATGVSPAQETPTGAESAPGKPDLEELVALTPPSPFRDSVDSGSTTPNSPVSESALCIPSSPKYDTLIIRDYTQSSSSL

With `Cc1nc(C#Cc2cc(C#N)cc([N+](=O)[O-])c2)cs1`, the affinity in data set [1], expressed as Ki, was 0.36 nM. The IC50 (as a rule, the point on the concentration scale where inhibition reaches its midpoint) in data set [2] worked out at 2.63 nM. For `Cc1nc(C#Cc2cc(Br)cc([N+](=O)[O-])c2)cs1`, in that order: 0.93 nM and 0.73 nM.

Turning to `N#Cc1cc(I)cc(C#Cc2ccccn2)c1`, in data set [2], the IC50 turned out to be 0.66 nM. As for `Cc1nc(C#Cc2cc(Cl)cc(C#N)c2)cs1`, the Ki (usually the dissociation constant of the complex between target and ligand, obtained from inhibition or displacement) in data set [1] was 0.127 nM. The IC50 in data set [2] was 1.61 nM.

Consider `Cc1nc(C#Cc2cc(Br)cc(C#N)c2)cs1`, for which, in data set [1], the affinity corresponds to a Ki of 0.106 nM. For the same compound, the IC50 in data set [2] worked out at 1.06 nM.

In data set [1], `Cc1nc(C#Cc2cc(I)cc(C#N)c2)cs1` had a Ki of 2.14 nM. In addition, the IC50 in data set [2] amounted to 1.05 nM.

As for `Cc1nc(C#Cc2cc(F)cc([N+](=O)[O-])c2)cs1`, the affinity in data set [1], expressed as Ki, was 0.3 nM. Moreover, in data set [2], the IC50 turned out to be 0.61 nM. The matching figures for `Cc1nc(C#Cc2cc(I)cc([N+](=O)[O-])c2)cs1`: 1.84 nM and 1.75 nM. Compound `Cc1nc(C#Cc2cc(F)cc(Br)c2)cs1` came in with a Ki in data set [1] of 1.06 nM. In addition, the IC50 in data set [2] is 1.11 nM. Compound `Cc1nc(C#Cc2cc(Br)cc(Br)c2)cs1` registered a Ki in data set [1] of 0.69 nM. The IC50 in data set [2] is 1.45 nM. With `Cc1cccc(C#Cc2cc(C#N)cc([N+](=O)[O-])c2)n1`, the IC50 in data set [2] came out at 3.68 nM. On the same count and under the same terms, in the case of `Cc1cccc(C#Cc2cc(Br)cc([N+](=O)[O-])c2)n1` it was 0.63 nM; in that of `Cc1cccc(C#Cc2cc(Cl)cc(C#N)c2)n1`, 1.22 nM; in that of `Cc1cccc(C#Cc2cc(F)cc(C#N)c2)n1`, 1.22 nM. Regarding `Cc1cccc(C#Cc2cc(I)cc(C#N)c2)n1`, in data set [2], the IC50 was found to be 0.71 nM. As for `Cc1ccc(C#Cc2cc(C#N)cc([N+](=O)[O-])c2)nc1`, the IC50 in data set [2] came to 2.64 nM. As for `Cc1ccc(C#Cc2cc(Br)cc([N+](=O)[O-])c2)nc1`, the IC50 in data set [2] was found to be 7.36 nM. For the compound `Cc1ccc(C#Cc2cc(Cl)cc(C#N)c2)nc1`, in data set [2], the IC50 worked out at 1.22 nM. In the case of `Cc1ccc(C#Cc2cc(F)cc(C#N)c2)nc1`, in data set [2], the IC50 was determined as 0.32 nM.

Take `Cc1ccc(C#Cc2cc(Br)cc(C#N)c2)nc1`: the IC50 in data set [2] amounted to 1.02 nM. For the compound `N#Cc1cc(C#Cc2ccccn2)cc([N+](=O)[O-])c1`, in data set [2], the IC50 was determined as 1.32 nM. Consider `O=[N+]([O-])c1cc(Br)cc(C#Cc2ccccn2)c1`, for which, in data set [2], the IC50 was determined as 0.39 nM. Regarding `N#Cc1cc(Cl)cc(C#Cc2ccccn2)c1`, in data set [2], the IC50 was 1.03 nM. On to `O=[N+]([O-])c1cc(F)cc(C#Cc2ccccn2)c1`, for which the IC50 in data set [2] stood at 0.66 nM. As to `O=[N+]([O-])c1cc(I)cc(C#Cc2ccccn2)c1`, the IC50 in data set [2] was 2.09 nM.

For the compound `Cc1cccc(C#Cc2cc([123I])cc(C#N)c2)n1`, the logD (in general, lipophilicity at a set pH, counting ionised and neutral species) in data set [3] is 2.3. Consider `Cc1nc(C#Cc2cc(F)cc(C#N)c2)cs1`, for which the Ki in data set [1] came out at 0.36 nM. For the same compound, in data set [2], the IC50 was 1.89 nM. On to `Cc1cccc(C#Cc2ccccc2)n1`, for which, in the data set on Rattus norvegicus, the 50% effect level (ED50) was put at a dose of 15 mg/kg.

The values are drawn from ChEMBL document CHEMBL1781909, “Potent mGluR5 antagonists: pyridyl and thiazolyl-ethynyl-3,5-disubstituted-phenyl series” (Bioorg Med Chem Lett, 2011).
